Bioassay records deposited in PubChem BioAssay by Broad Institute.
esBAF inh: Bmi1 luciferase reporter increase in mESCs, primary screen, esBAF inhibitor project, mouse ES cells, Bmi1 luciferase knock-in, single point; reporter increase, % at 12.5 µM; 350,000 compounds, 2% hits; 24 h; 100% = twice the neutral-well signal; in the data active = activation above about 40%; inconclusive = no clear call, values can overlap the other calls;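 also: a rise in the Bmi1 reporter signal indicates esBAF inhibition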
Vif imaging: HIV Vif self-association inhibitors, primary screen, imaging, HEK293T, single point. inhibition, % at 7.49 µM. AID 602346, 2012. 340,000 compounds, 0.35% hits. HEK293T cells, Vif self-association by quenched fluorescence, 24 h; in the data active = inhibition above about 50%, passing the limit was not always enough; inconclusive = no clear call, values can overlap the other calls; inactive = below about 31%
MITF TRPM1 HTS: activators of MITF-driven TRPM1 promoter reporter, primary screen, cell-based, SK-MEL-5, luciferase, single point; SK-MEL-5 TRPM1-promoter luciferase, 24 h; % of positive control, neutral wells = 0; activation, % at 12.5 µM; 300,000 compounds, 0.75% hits;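 active = mean activation of at least 80% with every replicate also reaching 80%; inconclusive = mean reaches 80% but some replicate falls short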
Xi reactivation: activators of inactive X chromosome reactivation, primary screen, imaging, XiGFP fibroblasts, GFP high-content imaging, set 2; XiGFP mouse fibroblasts, % GFP-positive cells imaging, 3 d; cells co-treated with 5-aza-dC sensitizer; scaled so ellipticine positive control = 100%; activation, % at 7.58 µM; 360,000 compounds, 0.055% hits; AID 743238, 2013;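 active = mean normalized replicate activation at least 10% and every replicate at or above 10%; inconclusive = only one of the two criteria met; inactive = mean below 10% and not all replicates reach 10%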
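System: SV40-immortalized XiGFP fibroblast cells, line 68-5-11 / Incubation: 3-day compound exposure, then 15 min fixation at room temperature / Compound: single concentration per compound, delivered by pin transfer / Buffer or medium: DMEM plus 5-aza-dC sensitizer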
Wnt bcat act: Wnt/beta-catenin pathway activators, primary screen, cell-based, plate reader, single point; Wnt/beta-catenin reporter cell assay, activator; activation, % at 9.35 µM; 300,000 compounds, 1.2% hits; in the data active = activation above about 30%, passing the limit was not always enough; inconclusive = no clear call, values can overlap the other calls
Ring1 derepress: Ring1 mRNA increase in mouse ESCs, confirmation, esBAF inhibitor project, cell-based, mouse ESC, RT-qPCR, cherry-pick; shares compounds with esBAF inh; mouse ESC E14, Ring1 mRNA RT-qPCR fold change; fold change at 33 µM; 550 tested, under 10 active;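 active = Ring1 gene expression raised more than 2-fold over untreated cells in both replicates at either tested dose; inconclusive = only one replicate above 2-fold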;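 also: Ring1 transcript normalised to actin housekeeping signal by TaqMan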
Fgf4 repress: Fgf4 mRNA decrease in mouse ESCs, confirmation, esBAF inhibitor project, cell-based, mouse ESC, RT-qPCR, cherry-pick; 550 compounds, 4% hits; Fgf4 expression fold change at 33 µM; AID 743177, 2013; shares compounds with esBAF inh; mouse ESC E14, Fgf4 mRNA qPCR fold change; stronger effect = lower value;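 active = Fgf4 expression under 0.8 fold of control in both repeat measurements at one or both tested doses; inconclusive = under 0.8 fold in just a single repeat measurement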;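 also: Fgf4 transcript normalised to actin in duplex TaqMan qPCR; cells exposed to compound for 24 h before lysis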
Bmi1 derepress: esBAF inhibition via Bmi1 de-repression, confirmation, cell-based, RT-qPCR, mouse ESC, single point, cherry-pick. AID 743180, 2013. fold change at 33 µM. mouse ESE14 ES cells, Bmi1 mRNA qPCR fold; stronger effect = higher value. 550 tested, under 10 active. shares compounds with esBAF inh;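 active = Bmi1 expression fold change above 6 at either tested concentration, seen in replicate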
A549 tox SP: A549 cell cytotoxicity, cytotoxicity control, plate reader, single point, cherry-pick; AID 743188, 2013; cell viability change % (negative = cytotoxic), % at 25 µM, hits read low; shares compounds with esBAF inh; 550 tested, under 10 active; call rule not given here
HepG2 cytotox SP: HepG2 cell cytotoxicity, cytotoxicity control, plate reader, single point, cherry-pick; 550 compounds, 4% hits; AID 743189, 2013; shares compounds with esBAF inh; stronger effect = lower value; activity change, negative = inhibition, % at 25 µM; in the data active = activity change below about -50%
HEK293 tox SP: HEK293 cell cytotoxicity, cytotoxicity control, plate reader, single point, cherry-pick. shares compounds with esBAF inh. activity change, negative = inhibition, % at 25 µM, hits read low. 550 compounds, 3% hits. AID 743190, 2013; in the data active = activity change below about -38%, passing the limit was not always enough
A number is an active result; 0 = inactive; ? = inconclusive; - = no result given. This is a sample that favours compounds with a hit; in the whole collection about 2.6% have one here.

SMILES	esBAF inh	Vif imaging	MITF TRPM1 HTS	Xi reactivation	Wnt bcat act	Ring1 derepress	Fgf4 repress	Bmi1 derepress	A549 tox SP	HepG2 cytotox SP	HEK293 tox SP
CN(C)c1ccc(CNc2nc3cc(-c4ccc(F)cc4)sc3c(=O)n2C)cc1	76.6	0	-	0	0	0	0	0	0	0	0
Clc1ccc(-c2cn3cccnc3n2)cc1Cl	73	0	0	-	0	0	0	0	0	0	0
CCSc1nc(C)c(C)c(=O)[nH]1	0	0	0	0	0	-	-	-	-	-	-
Cc1cc(-c2nnc(-c3cccc(C(F)(F)F)c3)o2)no1	59.3	0	0	0	0	0	0	0	0	0	0
COc1ccccc1CCC(=O)Nc1nc2ccccc2[nH]1	61	0	0	-	31	0	0.38	6.9	0	0	0
CC(=O)Nc1ccc(-c2nc3c(C)cccc3[nH]2)cc1	60.1	0	-	-	47.7	0	0	0	0	0	0
CNc1cncc(-c2cccc(OC)c2F)n1	63	0	-	0	0	0	?	0	0	0	0
CNC[C@H]1Oc2ccc(NC(=O)NC(C)C)cc2C(=O)N([C@H](C)CO)C[C@H]1C	0	-	-	0	-	-	-	-	-	-	-
O=C(Nc1ccc(F)cc1)C1CC2CCC1C2 (configuration not stated)	0	0	-	0	0	-	-	-	-	-	-
CO[C@@H]1CN(C)C(=O)c2cc(NC(C)=O)ccc2OC[C@@H](C)N(CC2CC2)C[C@@H]1C	0	-	-	0	-	-	-	-	-	-	-
C[C@@H]1CN([C@@H](C)CO)C(=O)c2cc(-c3ccc(C(=O)N(C)C)cc3)cnc2O[C@@H]1CN(C)C(=O)c1ccncc1	0	-	-	0	-	-	-	-	-	-	-
O=C(O)c1ccc2noc(-c3ccccc3)c2c1	82	0	0	-	-	0	?	0	0	0	0
NC(=O)c1cc([N+](=O)[O-])ccc1NCc1cccc2ccccc12	0	0	0	0	0	-	-	-	-	-	-
Cn1c(SCC(=O)c2ccccc2)nnc1-c1cccnc1	0	0	-	-	0	-	-	-	-	-	-
O=C(NCCc1ccccc1)Nc1ccc2c(c1)OCO2	-	0	0	0	0	-	-	-	-	-	-
Cc1ncc(C(=O)O)c(C(=O)O)c1N	0	62	0	0	0	-	-	-	-	-	-
COc1ccc(CNC(=O)c2ccc(-c3ccccc3)cc2)cc1	61.5	0	0	-	-	0	0	0	0	0	0
Nc1[nH]n(-c2ccccc2)c(=O)c1N=Nc1ccccc1	53.9	0	0	0	55.0	-	-	-	-	-	-
COc1ccc(-c2nc(-c3ccc(Br)o3)no2)cc1OC	0	0	0	0	0	-	-	-	-	-	-
CN(C)CCCNC(=O)[C@H]1[C@H](CO)[C@H]2Cn3c(ccc(-c4ccncc4)c3=O)[C@@H]1N2C(=O)CC1CC1	0	-	-	0	-	-	-	-	-	-	-
COc1ccc(CN(C)C[C@@H]2Oc3c(NS(=O)(=O)c4ccc(F)cc4)cccc3C(=O)N([C@H](C)CO)C[C@@H]2C)cc1	0	-	-	0	-	-	-	-	-	-	-
O=C(NNC1=C(C(=O)C(F)(F)F)CCC1)c1ccccc1O	0	0	0	-	-	-	-	-	-	-	-
COc1ccc2nc3ccccc3[n+]([O-])c2c1	72	0	0	0	0	0	0	0	0	0	0
O=C(Nc1ccc(F)cc1)c1ccccc1F	85	0	82	-	0	0	0	0	0	0	0
Cc1ccc(CNC(=O)c2ccc(Cn3cc(-c4ccc(C)cc4)nc3-c3ccncc3)cc2)cc1	99.4	0	-	0	47.0	0	0	0	0	0	0
SMILES	esBAF inh	Vif imaging	MITF TRPM1 HTS	Xi reactivation	Wnt bcat act	Ring1 derepress	Fgf4 repress	Bmi1 derepress	A549 tox SP	HepG2 cytotox SP	HEK293 tox SP
O=C(Nc1ccc(-c2cnco2)cc1)c1ccc(F)cc1F	63.2	0	0	0	38.7	1.13	0	0	0	0	0
Cc1ccsc1C(=O)OCC(=O)NC1CC1	0	0	0	0	0	-	-	-	-	-	-
CNC[C@H]1Oc2c(N)cccc2C(=O)N(C)C[C@H]1C	-	-	-	0	-	-	-	-	-	-	-
Cc1csc(N/N=C/c2ccccc2F)n1	62	0	0	0	0	0	0	0	0	-57	0
Cc1ccc(CNC(=O)C2CCC(=O)N(CCc3ccc(Cl)cc3)C2)s1 (configuration not stated)	0	0	0	0	0	-	-	-	-	-	-
CC=Cc1ccc2n(c1=O)C[C@H]1[C@H](CO)[C@@H](C(=O)Nc3nccs3)N(Cc3ccccc3F)[C@@H]21 (mixture of isomers)	0	-	-	0	-	-	-	-	-	-	-
NC(N)=N/N=C/c1ccccc1	-	0	0	-	0	-	-	-	-	-	-
CC(=O)N(C)c1nc(-c2ccc(Cl)cc2)cs1	74	0	0	-	-	0	0	0	0	0	0
CO[C@@H]1CN(C)C(=O)c2ccc(NC(=O)C3CCC3)cc2OC[C@H](C)N(C)C[C@@H]1C	0	-	-	0	-	-	-	-	-	-	-
CC1=Nc2ccc3ccccc3c2C1(C)C	-	53	0	0	0	-	-	-	-	-	-
C[C@@H]1CCCCO[C@@H](CN(C)S(C)(=O)=O)[C@H](C)CN([C@@H](C)CO)C(=O)c2cc(NS(=O)(=O)c3cn(C)cn3)ccc2O1	0	-	-	0	-	-	-	-	-	-	-
